Test results: ChEMBL document CHEMBL4190252, “Synthesis, antitumor activity and CDK1 inhibiton of new thiazole nortopsentin analogues” (Eur J Med Chem, 2017)
Active and inactive are the calls of the source. No cut-off for these calls is given here.

System: MOLT-4
Experiment: Growth inhibition of human MOLT4 cells incubated for 48 hrs by sulforhodamine B assay
Format: functional
Conditions: MOLT-4, 48 h
Outline: (§1)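 NCI full panel screen: five 10-fold dilutions (10^-4–10^-8 M). GI50 is the molar concentration giving 50% inhibition of net cell growth.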
`COCCn1cc(-c2csc(-c3c[nH]c4ccc(F)cc34)n2)c2cccnc21` gave a GI50 of 5.56 µM.

System: EKVX
Experiment: Growth inhibition of human EKVX cells incubated for 48 hrs by sulforhodamine B assay
Format: functional
Conditions: not given
Outline: as §1
For `COCCn1cc(-c2csc(-c3c[nH]c4ccc(F)cc34)n2)c2cccnc21`, the GI50 was 1980 nM.

System: NCI-H322M
Experiment: Growth inhibition of human NCI-H322M cells incubated for 48 hrs by sulforhodamine B assay
Format: functional
Conditions: not given
Outline: as §1
In the case of `COCCn1cc(-c2csc(-c3c[nH]c4ccc(F)cc34)n2)c2cccnc21`, the GI50 is reported as over 100 µM.

System: NCI-H460
Experiment: Growth inhibition of human NCI-H460 cells incubated for 48 hrs by sulforhodamine B assay
Format: functional
Conditions: NCI-H460, 48 h
Outline: as §1
Molecule `COCCn1cc(-c2csc(-c3c[nH]c4ccc(F)cc34)n2)c2cccnc21` has a GI50 of 3.38 µM.

System: SW-620
Experiment: Growth inhibition of human SW620 cells incubated for 48 hrs by sulforhodamine B assay
Format: functional
Conditions: SW-620, 48 h
Outline: (§2)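 NCI full-panel human tumour cell screen. Cells were exposed to five 10-fold dilutions from 10^-4 to 10^-8 M. GI50 is the molar concentration giving 50% inhibition of net cell growth, and a mean graph midpoint was calculated across the panel.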
`COCCn1cc(-c2csc(-c3c[nH]c4ccc(F)cc34)n2)c2cccnc21` gave a GI50 of 3.63 µM.

System: SF-539
Experiment: Growth inhibition of human SF539 cells incubated for 48 hrs by sulforhodamine B assay
Format: functional
Conditions: SF-539, 48 h
Outline: as §1
Work on `COCCn1cc(-c2csc(-c3c[nH]c4ccc(F)cc34)n2)c2cccnc21` yielded a GI50 of 8.86 µM.

System: SNB-75
Experiment: Growth inhibition of human SNB75 cells incubated for 48 hrs by sulforhodamine B assay
Format: functional
Conditions: SNB-75, 48 h
Outline: as §2
`COCCn1cc(-c2csc(-c3c[nH]c4ccc(F)cc34)n2)c2cccnc21` showed a GI50 of 2970 nM.

System: M14
Experiment: Growth inhibition of human M14 cells incubated for 48 hrs by sulforhodamine B assay
Format: functional
Conditions: M14, 48 h
Outline: as §1
`COCCn1cc(-c2csc(-c3c[nH]c4ccc(F)cc34)n2)c2cccnc21` showed a GI50 of 3.14 µM.

System: MDA-MB-435
Experiment: Growth inhibition of human MDA-MB-435 cells incubated for 48 hrs by sulforhodamine B assay
Format: functional
Conditions: MDA-MB-435, 48 h
Outline: as §1
For `COCCn1cc(-c2csc(-c3c[nH]c4ccc(F)cc34)n2)c2cccnc21`, the GI50 was 900 nM.

System: SK-MEL-2
Experiment: Growth inhibition of human SK-MEL-2 cells incubated for 48 hrs by sulforhodamine B assay
Format: functional
Conditions: SK-MEL-2, 48 h
Outline: as §2
Molecule `COCCn1cc(-c2csc(-c3c[nH]c4ccc(F)cc34)n2)c2cccnc21` has a GI50 of 3.89 µM.

System: SK-MEL-28
Experiment: Growth inhibition of human SK-MEL-28 cells incubated for 48 hrs by sulforhodamine B assay
Format: functional
Conditions: SK-MEL-28, 48 h
Outline: as §2
`COCCn1cc(-c2csc(-c3c[nH]c4ccc(F)cc34)n2)c2cccnc21` gave a GI50 of 7.72 µM.

System: SK-MEL-5
Experiment: Growth inhibition of human SK-MEL-5 cells incubated for 48 hrs by sulforhodamine B assay
Format: functional
Conditions: SK-MEL-5, 48 h
Outline: as §2
Work on `COCCn1cc(-c2csc(-c3c[nH]c4ccc(F)cc34)n2)c2cccnc21` yielded a GI50 of 2690 nM.

System: OVCAR-3
Experiment: Growth inhibition of human OVCAR3 cells incubated for 48 hrs by sulforhodamine B assay
Format: functional
Conditions: OVCAR-3, 48 h
Outline: as §1
Work on `COCCn1cc(-c2csc(-c3c[nH]c4ccc(F)cc34)n2)c2cccnc21` yielded a GI50 of 3.34 µM.

System: OVCAR-4
Experiment: Growth inhibition of human OVCAR4 cells incubated for 48 hrs by sulforhodamine B assay
Format: functional
Conditions: OVCAR-4, 48 h
Outline: as §1
With `COCCn1cc(-c2csc(-c3c[nH]c4ccc(F)cc34)n2)c2cccnc21` the GI50 was 2590 nM.

System: CAKI-1
Experiment: Growth inhibition of human Caki1 cells incubated for 48 hrs by sulforhodamine B assay
Format: functional
Conditions: CAKI-1, 48 h
Outline: as §1
`COCCn1cc(-c2csc(-c3c[nH]c4ccc(F)cc34)n2)c2cccnc21` showed a GI50 of 9.54 µM.

System: RXF 393
Experiment: Growth inhibition of human RXF393 cells incubated for 48 hrs by sulforhodamine B assay
Format: functional
Conditions: RXF 393, 48 h
Outline: as §1
`COCCn1cc(-c2csc(-c3c[nH]c4ccc(F)cc34)n2)c2cccnc21` gave a GI50 of 5.91 µM.

System: UO-31
Experiment: Growth inhibition of human UO31 cells incubated for 48 hrs by sulforhodamine B assay
Format: functional
Conditions: UO-31, 48 h
Outline: as §2
In the case of `COCCn1cc(-c2csc(-c3c[nH]c4ccc(F)cc34)n2)c2cccnc21`, the GI50 is reported as 4.41 µM.

System: DU-145
Experiment: Growth inhibition of human DU145 cells incubated for 48 hrs by sulforhodamine B assay
Format: functional
Conditions: DU-145, 48 h
Outline: as §1
With `COCCn1cc(-c2csc(-c3c[nH]c4ccc(F)cc34)n2)c2cccnc21` the GI50 was 18.8 µM.

System: MDA-MB-231
Experiment: Growth inhibition of human MDA-MB-231 cells incubated for 48 hrs by sulforhodamine B assay
Format: functional
Conditions: MDA-MB-231, 48 h
Outline: as §1
`COCCn1cc(-c2csc(-c3c[nH]c4ccc(F)cc34)n2)c2cccnc21` showed a GI50 of 2590 nM.

System: T47D
Experiment: Growth inhibition of human T47D cells incubated for 48 hrs by sulforhodamine B assay
Format: functional
Conditions: not given
Outline: as §2
Molecule `COCCn1cc(-c2csc(-c3c[nH]c4ccc(F)cc34)n2)c2cccnc21` has a GI50 of 650 nM.

System: MCF7
Experiment: Induction of apoptosis in human MCF7 cells assessed as early apoptotic cells at 2 x 10^-6 M after 72 hrs by Annexin V/propidium iodide double staining-based flow cytometry (reference value: 1%)
Format: functional
Conditions: not given
Outline: (§3)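 MCF-7 cells were grown in RPMI with 10% FBS, 2 mM L-glutamine and antibiotics at 37 °C in 5% CO2. They were seeded at 2.0 x 10^5 cells/cm2 in triplicate, left to adhere overnight, then treated for 72 h; DMSO 0.1% served as vehicle. Trypsinised cells at 2.0 x 10^5/mL were stained with annexin V-FITC and PI for 15 min at room temperature in the dark. At least 1.0 x 10^4 cells were gated into viable, early apoptotic, late apoptotic and necrotic quadrants.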
With `COCCn1cc(-c2csc(-c3c[nH]c4ccc(F)cc34)n2)c2cccnc21` the Activity was 29.2%.

System: MCF7
Experiment: Induction of apoptosis in human MCF7 cells assessed as late apoptotic cells at 2 x 10^-6 M after 72 hrs by Annexin V/propidium iodide double staining-based flow cytometry (reference value: 0%)
Format: functional
Conditions: not given
Outline: as §3
`COCCn1cc(-c2csc(-c3c[nH]c4ccc(F)cc34)n2)c2cccnc21` showed an Activity of 0%.

System: MCF7
Experiment: Induction of apoptosis in human MCF7 cells assessed as necrotic cells at 2 x 10^-6 M after 72 hrs by Annexin V/propidium iodide double staining-based flow cytometry (reference value: 0.1%)
Format: functional
Conditions: not given
Outline: as §3
`COCCn1cc(-c2csc(-c3c[nH]c4ccc(F)cc34)n2)c2cccnc21` gave an Activity of 0.1%.

System: MCF7
Experiment: Cell cycle arrest in human MCF7 cells assessed as increase in accumulation at G2/M phase at GI50 concentration after 48 hrs by propidium iodide-staining based flow cytometry
Format: functional
Conditions: not given
Outline: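 Cells were trypsinized, washed in cold PBS, and 1 x 10^6 cells stained with 20 µg/ml PI plus 200 µg/ml RNase for 30 min at room temperature in the dark. At least 1x 10^4 cells were analysed by flow cytometry. Mean±SD of three experiments in triplicate.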
With `COCCn1cc(-c2csc(-c3c[nH]c4ccc(F)cc34)n2)c2cccnc21` the Activity was “Active”.

System: Caco-2
Experiment: Cytotoxicity against human Caco2 cells assessed as reduction in cell viability after 72 hrs by MTT assay
Format: cell-based
Conditions: caco-2, 72 h
Outline: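 Caco-2 cells grown in RPMI with 10% FBS and L-glutamine, then treated 15 days after confluence, once differentiated into normal intestinal-like cells. Seeded at 2 × 10^4 cells/well and exposed 72 h to 5–100 µM, DMSO 0.1% vehicle. MTT 2 h at 37 °C, formazan in DMSO, absorbance 570 nm. Vehicle control = 100%; LC50 from viability-versus-concentration plot. At least three experiments in triplicate.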
Molecule `COCCn1cc(-c2csc(-c3c[nH]c4ccc(F)cc34)n2)c2cccnc21` has an LC50 of 96.1 µM.

System: not listed separately
Experiment: Selectivity index, ratio of LC50 for human Caco2 cells to GI50 for human MCF7 cells
Format: toxicity
Conditions: Caco2 cells (LC50) and MCF7 cells (GI50), read-out: Selectivity Index
Outline: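 Caco-2 cells were differentiated to a normal intestinal-like state for 15 days after confluence, seeded at 2 x 10^4 cells/well in RPMI, and treated with 5–100 µM for 72 h. MTT was added for 2 h at 37 °C, formazan was dissolved in DMSO and read at 570 nm. LC50 came from viability-versus-concentration plots, with at least three experiments in triplicate. SI is the Caco-2 LC50 divided by the MCF-7 GI50.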
For `COCCn1cc(-c2csc(-c3c[nH]c4ccc(F)cc34)n2)c2cccnc21`, the selectivity ratio was 46.

System: Caco-2
Experiment: Cytotoxicity against human Caco2 cells assessed as reduction in cell survival at 25 to 100 uM after 72 hrs by MTT assay
Format: cell-based
Conditions: caco-2, 72 h
Outline: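 Caco-2 cells, differentiated 15 days post-confluence, seeded at 2 x 10^4 cells/well and treated 72 h with 5–100 µM compound. MTT added (5 mg/mL in FBS-free medium), 2 h at 37 °C, formazan dissolved in DMSO, absorbance at 570 nm. Viability relative to vehicle control (100%); LC50 taken from the viability-concentration plot. At least three experiments in triplicate.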
With `COCCn1cc(-c2csc(-c3c[nH]c4ccc(F)cc34)n2)c2cccnc21` the Activity was “Toxic”.
